Test results taken from ChEMBL document CHEMBL3351900, “Conjugation of a nonspecific antiviral sapogenin with a specific HIV fusion inhibitor: a promising strategy for discovering new antiviral therapeutics” (J Med Chem, 2014).
Peptide text beside a SMILES is read from it. * marks the point of attachment. X5 = C=C(C)[C@@H]1CC[C@]2(C(=O)OCc3cn(CC(=O)*)nn3)CC[C@]3(C)[C@H](CC[C@@H]4[C@@]5(C)CC[C@H](OC(C)=O)C(C)(C)[C@@H]5CC[C@]43C)[C@@H]12; X8 = C[C@H]1[C@H](C)CC[C@]2(C(=O)O)CC[C@]3(C)C(=CC[C@@H]4[C@@]5(C)CC[C@H](OC(=O)CCc6cn(CC(=O)*)nn6)C(C)(C)[C@@H]5CC[C@]43C)[C@H]12; X7 = C[C@H]1[C@H](C)CC[C@]2(C(=O)OCc3cn(CC(=O)*)nn3)CC[C@]3(C)C(=CC[C@@H]4[C@@]5(C)CC[C@H](O)C(C)(C)[C@@H]5CC[C@]43C)[C@H]12; X6 = CC1(C)CC[C@]2(C(=O)O)CC[C@]3(C)C(=CC[C@@H]4[C@@]5(C)CC[C@H](OC(=O)CCc6cn(CC(=O)*)nn6)C(C)(C)[C@@H]5CC[C@]43C)[C@@H]2C1; X10 = CC1(C)CC[C@]2(C(=O)OCc3cn(CC(=O)*)nn3)CC[C@]3(C)C(=CC[C@@H]4[C@@]5(C)CC[C@H](O)C(C)(C)[C@@H]5CC[C@]43C)[C@@H]2C1; βAla = NCCC(=O)O

Tests used:
[1] = test system: Human immunodeficiency virus 1; assay: Antiviral activity against HIV1 3B infected in human MT2 cells assessed as inhibition of viral p24 antigen production by ELISA; type: functional, organism-based; settings: Human immunodeficiency virus 1, 3B
Method in brief: (§1)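 MT-2 cells (1 × 10⁴) infected with 100 TCID₅₀ virus with or without peptides at graded concentrations. Culture supernatants collected on day 4 postinfection; p24 antigen quantified by ELISA. Percent inhibition and EC₅₀ calculated; tested in triplicate, mean ± standard deviation.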

[2] = Cytotoxicity against human MT2 cells after 4 days by XTT assay; type: cell-based
Method in brief: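 MT-2 cells (5 × 10⁵/mL) mixed with equal volumes of graded conjugate concentrations and held at 37 °C for 4 days. XTT (1 mg/mL) with 0.02 μM phenazine methosulfate added for 4 h, then A450 read. CC50 calculated from the dose–response.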

[3] = test system: Human immunodeficiency virus 1; assay: Antiviral activity against HIV1 BaL infected in human […] cells assessed as inhibition of viral replication; type: functional, organism-based; settings: Human immunodeficiency virus 1, BaL; method in brief: as §1
[4] = Selectivity index, ratio of CC50 for human MT2 cells to EC50 for HIV1 3B infected in human MT2 cells; type: toxicity, cell-based; settings: read-out: Ratio CC50/EC50

Structure (SMILES) | EC50 [1] [nM] | CC50 at 96 h [2] [nM] | EC50 [3] [nM] | selectivity ratio [4]
C=C(C)[C@@H]1CC[C@]2(C(=O)OCc3cn(CC(=O)NCCC(=O)N[C@@H](CC(N)=O)C(=O)N[C@@H](CC(N)=O)C(=O)N[C@@H](Cc4ccc(O)cc4)C(=O)N[C@H](C(=O)N[C@@H](CO)C(=O)N[C@@H](CC(C)C)C(=O)N[C@H](C(=O)N[C@@H](Cc4cnc[nH]4)C(=O)N[C@@H](CO)C(=O)N[C@@H](CC(C)C)C(=O)N[C@H](C(=O)N[C@@H](CCC(=O)O)C(=O)N[C@@H](CCC(=O)O)C(=O)N[C@@H](CO)C(=O)N[C@@H](CCC(N)=O)C(=O)N[C@@H](CC(N)=O)C(=O)N[C@@H](CCC(N)=O)C(=O)N[C@@H](CCC(N)=O)C(=O)N[C@@H](CCC(=O)O)C(=O)N[C@@H](CCCCN)C(=O)N[C@@H](CC(N)=O)C(=O)N[C@@H](CCC(=O)O)C(=O)N[C@@H](CCC(N)=O)C(=O)N[C@@H](CCC(=O)O)C(=O)N[C@@H](CC(C)C)C(=O)N[C@@H](CC(C)C)C(N)=O)[C@@H](C)CC)[C@@H](C)CC)[C@@H](C)O)nn3)CC[C@]3(C)[C@H](CC[C@@H]4[C@@]5(C)CC[C@H](OC(C)=O)C(C)(C)[C@@H]5CC[C@]43C)[C@@H]12 ({X5-βAla}-NNYTSLIHSLIEESQNQQEKNEQELL-NH2) | 501 | > 25000 | 99 | > 52
CC[C@H](C)[C@H](NC(=O)[C@H](CC(C)C)NC(=O)[C@H](CO)NC(=O)[C@H](Cc1cnc[nH]1)NC(=O)[C@@H](NC(=O)[C@H](CC(C)C)NC(=O)[C@H](CO)NC(=O)[C@@H](NC(=O)[C@H](Cc1ccc(O)cc1)NC(=O)[C@H](CC(N)=O)NC(=O)[C@H](CC(N)=O)NC(=O)CCNC(=O)Cn1cc(CCC(=O)O[C@H]2CC[C@]3(C)[C@H]4CC=C5[C@@H]6CC(C)(C)CC[C@]6(C(=O)O)CC[C@@]5(C)[C@]4(C)CC[C@H]3C2(C)C)nn1)[C@@H](C)O)[C@@H](C)CC)C(=O)N[C@@H](CCC(=O)O)C(=O)N[C@@H](CCC(=O)O)C(=O)N[C@@H](CO)C(=O)N[C@@H](CCC(N)=O)C(=O)N[C@@H](CC(N)=O)C(=O)N[C@@H](CCC(N)=O)C(=O)N[C@@H](CCC(N)=O)C(=O)N[C@@H](CCC(=O)O)C(=O)N[C@@H](CCCCN)C(=O)N[C@@H](CC(N)=O)C(=O)N[C@@H](CCC(=O)O)C(=O)N[C@@H](CCC(N)=O)C(=O)N[C@@H](CCC(=O)O)C(=O)N[C@@H](CC(C)C)C(=O)N[C@@H](CC(C)C)C(N)=O ({X6-βAla}-NNYTSLIHSLIEESQNQQEKNEQELL-NH2) | 94 | > 25000 | 150 | > 266
CC[C@H](C)[C@H](NC(=O)[C@H](CC(C)C)NC(=O)[C@H](CO)NC(=O)[C@H](Cc1cnc[nH]1)NC(=O)[C@@H](NC(=O)[C@H](CC(C)C)NC(=O)[C@H](CO)NC(=O)[C@@H](NC(=O)[C@H](Cc1ccc(O)cc1)NC(=O)[C@H](CC(N)=O)NC(=O)[C@H](CC(N)=O)NC(=O)CCNC(=O)Cn1cc(COC(=O)[C@]23CC[C@@H](C)[C@H](C)[C@H]2C2=CC[C@@H]4[C@@]5(C)CC[C@H](O)C(C)(C)[C@@H]5CC[C@@]4(C)[C@]2(C)CC3)nn1)[C@@H](C)O)[C@@H](C)CC)C(=O)N[C@@H](CCC(=O)O)C(=O)N[C@@H](CCC(=O)O)C(=O)N[C@@H](CO)C(=O)N[C@@H](CCC(N)=O)C(=O)N[C@@H](CC(N)=O)C(=O)N[C@@H](CCC(N)=O)C(=O)N[C@@H](CCC(N)=O)C(=O)N[C@@H](CCC(=O)O)C(=O)N[C@@H](CCCCN)C(=O)N[C@@H](CC(N)=O)C(=O)N[C@@H](CCC(=O)O)C(=O)N[C@@H](CCC(N)=O)C(=O)N[C@@H](CCC(=O)O)C(=O)N[C@@H](CC(C)C)C(=O)N[C@@H](CC(C)C)C(N)=O ({X7-βAla}-NNYTSLIHSLIEESQNQQEKNEQELL-NH2) | 565 | > 25000 | 288 | > 44
CC[C@H](C)[C@H](NC(=O)[C@H](CC(C)C)NC(=O)[C@H](CO)NC(=O)[C@H](Cc1cnc[nH]1)NC(=O)[C@@H](NC(=O)[C@H](CC(C)C)NC(=O)[C@H](CO)NC(=O)[C@@H](NC(=O)[C@H](Cc1ccc(O)cc1)NC(=O)[C@H](CC(N)=O)NC(=O)[C@H](CC(N)=O)NC(=O)CCNC(=O)Cn1cc(CCC(=O)O[C@H]2CC[C@]3(C)[C@H]4CC=C5[C@@H]6[C@@H](C)[C@H](C)CC[C@]6(C(=O)O)CC[C@@]5(C)[C@]4(C)CC[C@H]3C2(C)C)nn1)[C@@H](C)O)[C@@H](C)CC)C(=O)N[C@@H](CCC(=O)O)C(=O)N[C@@H](CCC(=O)O)C(=O)N[C@@H](CO)C(=O)N[C@@H](CCC(N)=O)C(=O)N[C@@H](CC(N)=O)C(=O)N[C@@H](CCC(N)=O)C(=O)N[C@@H](CCC(N)=O)C(=O)N[C@@H](CCC(=O)O)C(=O)N[C@@H](CCCCN)C(=O)N[C@@H](CC(N)=O)C(=O)N[C@@H](CCC(=O)O)C(=O)N[C@@H](CCC(N)=O)C(=O)N[C@@H](CCC(=O)O)C(=O)N[C@@H](CC(C)C)C(=O)N[C@@H](CC(C)C)C(N)=O ({X8-βAla}-NNYTSLIHSLIEESQNQQEKNEQELL-NH2) | 387 | > 25000 | 113 | > 64
CC[C@H](C)[C@H](NC(=O)[C@H](CC(C)C)NC(=O)[C@H](CO)NC(=O)[C@H](Cc1cnc[nH]1)NC(=O)[C@@H](NC(=O)[C@H](CC(C)C)NC(=O)[C@H](CO)NC(=O)[C@@H](NC(=O)[C@H](Cc1ccc(O)cc1)NC(=O)[C@H](CC(N)=O)NC(=O)[C@H](CC(N)=O)NC(=O)CCNC(=O)Cn1cc(COC(=O)[C@]23CCC(C)(C)C[C@H]2C2=CC[C@@H]4[C@@]5(C)CC[C@H](O)C(C)(C)[C@@H]5CC[C@@]4(C)[C@]2(C)CC3)nn1)[C@@H](C)O)[C@@H](C)CC)C(=O)N[C@@H](CCC(=O)O)C(=O)N[C@@H](CCC(=O)O)C(=O)N[C@@H](CO)C(=O)N[C@@H](CCC(N)=O)C(=O)N[C@@H](CC(N)=O)C(=O)N[C@@H](CCC(N)=O)C(=O)N[C@@H](CCC(N)=O)C(=O)N[C@@H](CCC(=O)O)C(=O)N[C@@H](CCCCN)C(=O)N[C@@H](CC(N)=O)C(=O)N[C@@H](CCC(=O)O)C(=O)N[C@@H](CCC(N)=O)C(=O)N[C@@H](CCC(=O)O)C(=O)N[C@@H](CC(C)C)C(=O)N[C@@H](CC(C)C)C(N)=O ({X10-βAla}-NNYTSLIHSLIEESQNQQEKNEQELL-NH2) | 369 | > 25000 | 498 | > 68
